ChEMBL document CHEMBL4480441, “Discovery and development of novel rhodanine derivatives targeting enoyl-acyl carrier protein reductase” (Bioorg Med Chem, 2019)
Converted amounts (≈) assume the structure as drawn.

How the values were obtained:
[1] = biological target: T1, Enoyl-[acyl-carrier-protein] reductase [NADH] (Mycobacterium tuberculosis, UniProt P9WGR1); assay: Inhibition of recombinant Mycobacterium tuberculosis InhA expressed in Escherichia coli […] pLysS using trans-2-decenoyl-N-acetylcysteamine as substrate by spectrophotometric method
T1 sequence (P9WGR1 whole entry): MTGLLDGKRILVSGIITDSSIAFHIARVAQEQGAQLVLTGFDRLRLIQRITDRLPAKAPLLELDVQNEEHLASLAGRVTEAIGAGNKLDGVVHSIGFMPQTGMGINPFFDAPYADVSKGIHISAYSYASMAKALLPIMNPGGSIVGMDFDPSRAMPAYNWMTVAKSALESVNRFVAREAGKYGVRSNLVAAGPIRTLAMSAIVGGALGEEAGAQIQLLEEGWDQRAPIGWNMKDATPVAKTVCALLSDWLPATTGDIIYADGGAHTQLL

[2] = test system: Mycobacterium tuberculosis; assay: Antitubercular activity against Mycobacterium tuberculosis measured after 48 hrs by luminescence based serial dilution method; assay type: functional
[3] = Cytotoxicity against HEK293 cells after 48 hrs by MTT assay; assay type: cell-based; conditions: human, read-out: MIC
[4] = test system: Staphylococcus aureus; assay: Antimicrobial activity against […] Staphylococcus aureus ATCC 29213 measured after 48 hrs; assay type: functional; conditions: ATCC 29213, 48 h
Procedure, shortened: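 Brucella broth with 10% heat-inactivated horse serum. Inoculum of 1×10^5 bacteria per well, exposed to a range of compound concentrations at 37 °C for 48 h. Absorbance read at 590 nm. Drug-free wells served as growth control and medium-only wells as blank. MIC is the concentration giving 80% growth inhibition.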

[5] = test system: Staphylococcus aureus; assay: Antimicrobial activity against methicillin-sensitive Staphylococcus aureus ATCC 25923 measured after 48 hrs; assay type: functional; conditions: ATCC 25923, 48 h
Procedure, shortened: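 Brucella broth with 10% heat-inactivated horse serum. Inoculum of 1×10^5 bacteria per well, exposed to a range of compound concentrations for 48 h at 37 °C. Read as absorbance at 590 nm, with compound-free wells as control and medium-only wells as blank. Percent growth inhibition was calculated, and the concentration giving 80% inhibition was taken as the MIC.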

[6] = test system: Pseudomonas aeruginosa; assay: Antimicrobial activity against Pseudomonas aeruginosa […] measured after 48 hrs by p-iodonitrotetrazolium violet dye based serial dilution test; assay type: functional
[7] = biological target: DNA gyrase (Escherichia coli, UniProt P0AES4+P0AES6); assay: Inhibition of Escherichia coli DNA gyrase assessed as reduction in enzyme-mediated supercoiling of relaxed pBR322 DNA measured after 60 mins by electrophoresis method; assay type: protein-complex assay
[8] = biological target: T2, 3-oxoacyl-[acyl-carrier-protein] synthase 3 (Escherichia coli, UniProt C3TDZ2); assay: Inhibition of Escherichia coli KAS3 expressed in Escherichia coli BL21(DE3)
T2 sequence (C3TDZ2 whole entry): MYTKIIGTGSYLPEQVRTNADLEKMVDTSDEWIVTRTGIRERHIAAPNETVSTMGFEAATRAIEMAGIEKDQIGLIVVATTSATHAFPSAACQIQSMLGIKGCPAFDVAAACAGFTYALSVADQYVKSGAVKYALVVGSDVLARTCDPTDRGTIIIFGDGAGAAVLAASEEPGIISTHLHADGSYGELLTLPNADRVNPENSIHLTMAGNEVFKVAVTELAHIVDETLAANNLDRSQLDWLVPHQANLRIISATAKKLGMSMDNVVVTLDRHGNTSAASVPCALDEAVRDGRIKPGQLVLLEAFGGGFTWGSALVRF

SMILES | IC50 [1] | MIC [2] | MCC at 48 h [3] | MIC [4] | MIC [5] | MIC [6] | IC50 [7] | IC50 [8]
CC(=O)Nc1ccc(/C=C2/SC(=S)N(CC(=O)c3ccccc3)C2=O)cc1 | 11.6 µM | 3.18 µM (≈ 1.26 µg/mL) | – | – | – | – | – | –
O=C(CN1C(=O)/C(=C\c2ccc([N+](=O)[O-])cc2)SC1=S)c1ccccc1 | 43.5 µM | 36.5 µM (≈ 14 µg/mL) | – | – | – | – | – | –
CC(/C=C1\SC(=S)N(CC(=O)O)C1=O)=C\c1ccccc1 | > 200 µM | > 200 µM | – | – | – | – | – | –
O=C(CN1C(=O)/C(=C\c2ccc(O)cc2)SC1=S)c1ccccc1 | 35.3 µM | 33.1 µM (≈ 11.8 µg/mL) | – | – | – | – | – | –
COc1ccc(C(=O)CN2C(=O)/C(=C\c3ccc(F)cc3)SC2=S)cc1 | 20.1 µM | 17.8 µM (≈ 6.9 µg/mL) | – | – | – | – | – | –
O=C(CN1C(=O)/C(=C\c2ccc(F)cc2)SC1=S)c1ccccc1 | 55 µM | 57.4 µM (≈ 20.5 µg/mL) | – | – | – | – | – | –
O=C(CN1C(=O)/C(=C\c2cccc(Cl)c2)SC1=S)c1ccccc1 | 47.3 µM | 40.9 µM (≈ 15.3 µg/mL) | – | – | – | – | – | –
O=C(CN1C(=O)/C(=C\c2ccc(Br)cc2)SC1=S)c1ccccc1 | 23.9 µM | 21.1 µM (≈ 8.83 µg/mL) | – | – | – | – | – | –
COc1ccc(C(=O)CN2C(=O)/C(=C\c3ccc(C)cc3)SC2=S)cc1 | 5.02 µM | 0.49 µM (≈ 0.188 µg/mL) | 195 µM | 10.2 µM (≈ 3.91 µg/mL) | 6.15 µM (≈ 2.36 µg/mL) | 8.12 µM (≈ 3.11 µg/mL) | – | –
COc1cccc(/C=C2/SC(=S)N(CC(=O)c3ccccc3)C2=O)c1 | 22.6 µM | 20.5 µM (≈ 7.57 µg/mL) | – | – | – | – | – | –
NNC(=O)c1ccncc1 [ISONIAZID] | 8.29 µM | 0.58 µM (≈ 0.0795 µg/mL) | 120 µM | 1.42 µM (≈ 0.195 µg/mL) | 1.26 µM (≈ 0.173 µg/mL) | 2.85 µM (≈ 0.391 µg/mL) | > 1000 µM | > 1000 µM
COc1ccc(C(=O)CN2C(=O)/C(=C\c3ccccc3OC)SC2=S)cc1 | 16.8 µM | 9.27 µM (≈ 3.7 µg/mL) | – | – | – | – | – | –
O=C(CN1C(=O)/C(=C\c2ccccc2Cl)SC1=S)c1ccccc1 | 25.8 µM | 25.5 µM (≈ 9.53 µg/mL) | – | – | – | – | – | –
COc1cc(/C=C2/SC(=S)N(CC(=O)c3ccccc3)C2=O)cc(OC)c1OC | 3.12 µM | 0.38 µM (≈ 0.163 µg/mL) | > 200 µM | 7.2 µM (≈ 3.09 µg/mL) | 4.61 µM (≈ 1.98 µg/mL) | 5.41 µM (≈ 2.32 µg/mL) | > 1000 µM | 780 µM
COc1ccc(C(=O)CN2C(=O)/C(=C\c3cccc(Cl)c3)SC2=S)cc1 | 7.84 µM | 2.02 µM (≈ 0.816 µg/mL) | > 200 µM | 3.88 µM (≈ 1.57 µg/mL) | 2.16 µM (≈ 0.872 µg/mL) | 5.05 µM (≈ 2.04 µg/mL) | – | –
CN(C)c1ccc(/C=C2/SC(=S)N(CC(=O)c3ccccc3)C2=O)cc1 | 17.4 µM | 12.6 µM (≈ 4.82 µg/mL) | – | – | – | – | – | –
COc1ccc(/C=C2/SC(=S)N(CC(=O)c3ccccc3)C2=O)cc1 | 8.24 µM | 2.95 µM (≈ 1.09 µg/mL) | 167 µM | 4.15 µM (≈ 1.53 µg/mL) | 4.28 µM (≈ 1.58 µg/mL) | 4.83 µM (≈ 1.78 µg/mL) | – | –
COc1ccc(C(=O)CN2C(=O)/C(=C\c3ccc(Cl)cc3)SC2=S)cc1 | 16.5 µM | 8.62 µM (≈ 3.48 µg/mL) | – | – | – | – | – | –
COc1ccccc1/C=C1/SC(=S)N(CC(=O)c2ccccc2)C1=O | 28.1 µM | 30.4 µM (≈ 11.2 µg/mL) | – | – | – | – | – | –
COc1ccc(C(=O)CN2C(=O)/C(=C\c3cc(OC)c(OC)c(OC)c3)SC2=S)cc1 | 2.55 µM | 0.29 µM (≈ 0.133 µg/mL) | > 200 µM | 1.54 µM (≈ 0.708 µg/mL) | 1.24 µM (≈ 0.57 µg/mL) | 0.95 µM (≈ 0.437 µg/mL) | > 1000 µM | 900 µM
COc1ccc(C(=O)CN2C(=O)/C(=C\c3ccccc3Cl)SC2=S)cc1 | 15.3 µM | 7.83 µM (≈ 3.16 µg/mL) | – | – | – | – | – | –
Cc1ccc(/C=C2/SC(=S)N(CC(=O)c3ccccc3)C2=O)cc1 | 17.5 µM | 15.1 µM (≈ 5.34 µg/mL) | – | – | – | – | – | –
COc1ccc(C(=O)CN2C(=O)/C(=C\c3ccc(Br)cc3)SC2=S)cc1 | 12.1 µM | 4.04 µM (≈ 1.81 µg/mL) | – | – | – | – | – | –
O=C(CN1C(=O)/C(=C\c2ccc(Cl)cc2)SC1=S)c1ccccc1 | 50.1 µM | 48.2 µM (≈ 18 µg/mL) | – | – | – | – | – | –
O=C(CN1C(=O)/C(=C\c2ccccc2)SC1=S)c1ccccc1 | 40.2 µM | 32.3 µM (≈ 11 µg/mL) | – | – | – | – | – | –
Oc1cc(Cl)ccc1Oc1ccc(Cl)cc1Cl [TRICLOSAN] | – | 8.65 µM (≈ 2.5 µg/mL) | 20.5 µM | 0.68 µM (≈ 0.197 µg/mL) | 0.39 µM (≈ 0.113 µg/mL) | 1.25 µM (≈ 0.362 µg/mL) | > 1000 µM | 850 µM
